Measured values published in ChEMBL document CHEMBL1158168, “Condensed bridgehead nitrogen heterocyclic system: synthesis and pharmacological activities of 1,2,4-triazolo-[3,4-b]-1,3,4-thiadiazole derivatives of ibuprofen and biphenyl-4-yloxy acetic acid” (Eur J Med Chem, 2008).
Values after ≈ are worked out from the molar mass of the structure shown. Active and inactive are the calls of the source. No cut-off for these calls is given here.

Key:
Rattus norvegicus [1] = test: Antiinflammatory activity in Wistar albino rat assessed as inhibition of carrageenan-induced paw edema administered at equimolar oral dose relative to 10 mg/kg fluribiprofen measured 4 hrs after carrageenan challenge; format: functional
In short: (§1)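 Wistar rats of either sex (180-200 g), six per group, dosed orally in a 0.5% CMC vehicle. One hour later, 0.1 mL of […] in 0.9% NaCl was injected sub-plantar into the right hind paw. Paw volume was read by plethysmometer before and 4 h after carrageenan, and percent inhibition was calculated.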

Staphylococcus aureus = test: Antibacterial activity against Staphylococcus aureus ATCC 19433 by cup plate method; format: functional
In short: (§2)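 Cup-plate diffusion on nutrient agar, with compounds dissolved in DMF. Compounds were tested at 200, 100, 50 and 25; those inhibiting at 25 were also tested at 12.5 and 6.25. MIC is the lowest concentration preventing visible growth on the plate.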

Escherichia coli = test: Antibacterial activity against sEscherichia coli ATCC 25922 by cup plate method; format: functional; in short: as §2
Candida albicans = test: Antimicrobial activity against Candida albicans ATCC 2091 by cup plate method; format: functional
In short: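 Candida albicans grown on Sabouraud dextrose medium and tested by cup-plate diffusion, with compounds dissolved in DMF. Compounds were tested at 200, 100, 50 and 25; those inhibiting at 25 were also tested at 12.5 and 6.25. MIC is the lowest concentration preventing visible growth.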

Rattus norvegicus [2] = test: Gastrointestinal toxicity in rat assessed as gastric mucosal damage severity index administered at equimolar oral dose relative to 30 mg/kg fluribiprofen; format: organism-based, Gastric mucosa; design: dose 30 mg/kg, route oral; conditions: in vivo
In short: (§3)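 Rats, six per group, were fasted 24 h with water allowed, then dosed orally in a 0.5% CMC vehicle. They were fed normally for 17 h and then sacrificed. Stomachs were opened along the greater curvature and mucosal lesions scored under a magnifier (0.5 redness to 3.0 for more than 5 ulcers). Severity index is the mean group score minus the control mean.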

Rattus norvegicus [3] = test: Hepatotoxicity in po dosed Wistar albino rat assessed as serum glutamate oxaloacetate transaminase activity after 7 days; format: toxicity, organism-based; conditions: in vivo, 168 h
Rattus norvegicus [4] = test: Hepatotoxicity in po dosed Wistar albino rat assessed as serum glutamate pyruvate transaminase activity after 7 days; format: toxicity, organism-based; conditions: in vivo, 168 h
Rattus norvegicus [5] = test: Hepatotoxicity in po dosed Wistar albino rat assessed as alkaline phosphatase activity after 7 days; format: toxicity, organism-based; conditions: in vivo, 168 h
Rattus norvegicus [6] = test: Hepatotoxicity in po dosed Wistar albino rat assessed as total protein content after 7 days; format: toxicity, organism-based; conditions: in vivo, 168 h
Rattus norvegicus [7] = test: Hepatotoxicity in po dosed Wistar albino rat assessed as total albumin content after 7 days; format: toxicity, organism-based; conditions: in vivo, 168 h
Rattus norvegicus [8] = test: Hepatotoxicity in po dosed Wistar albino rat assessed as hepatocyte necrosis after 7 days; format: toxicity, organism-based; conditions: hepatocytes, 168 h
Mus musculus [9] = test: Analgesic activity in Swiss albino mouse assessed as effect on reaction time for tail withdrawal administered at 70 mg/kg, po after 4 hrs by tail immersion method; format: functional
In short: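 Swiss albino mice of either sex (25-30 g), six per group. Compounds were given orally as a suspension in 0.5% w/v CMC in water. Tail-withdrawal reaction time was measured before dosing and 4 h after, by immersing the lower 5 cm of the tail in water held at 55 ± 0.5 °C.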

Rattus norvegicus [10] = test: Gastrointestinal toxicity in rat assessed as gastric mucosal damage severity index at 210 mg/kg, po; format: organism-based, Gastric mucosa; design: dose 210 mg/kg, route oral; conditions: in vivo; in short: as §3
Rattus norvegicus [11] = test: Inhibition of lipid peroxidation in rat assessed as malondialdehyde level per 100 mg of tissue at 210 mg/kg, po; format: functional
In short: (§4)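 Gastric mucosa was scraped from the stomachs after ulcer scoring. 100 mg was homogenized in ice-cold 1.15% KCl and reacted with SDS, acetate buffer (pH 3.5) and 0.8% TBA at 95 °C for 60 min. The product was extracted into n-butanol/pyridine (15:1) and absorbance read at 532 nm. MDA was calculated using ε 1.56 × 10⁵ M⁻¹cm⁻¹ and expressed per 100 mg tissue.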

Rattus norvegicus [12] = test: Antiinflammatory activity in Wistar albino rat assessed as inhibition of carrageenan-induced paw edema at 10 mg/kg, po measured 4 hrs after carrageenan challenge; format: functional
In short: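 Wistar albino rats of either sex, 180-200 g, groups of six; oral dosing, vehicle 0.5% CMC. 0.1 mL of 0.1% carrageenan in sterile 0.9% NaCl injected subplantar into the right hind paw 1 h after dosing. Paw volume measured by plethysmometer before and 4 h after carrageenan; percent inhibition calculated.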

Rattus norvegicus [13] = test: Gastrointestinal toxicity in rat assessed as gastric mucosal damage severity index at 30 mg/kg, po; format: organism-based, Gastric mucosa; design: dose 30 mg/kg, route oral; conditions: in vivo
In short: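 Rats, groups of six, food but not water withheld 24 h; oral dosing in 0.5% CMC. Normal diet for 17 h, then sacrificed. Stomach opened along the greater curvature and inspected under a magnifying glass. Scored 0.5 redness to 3.0 (>5 ulcers); severity index is the group mean score minus the control mean.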

Rattus norvegicus [14] = test: Inhibition of lipid peroxidation in rat assessed as malondialdehyde level per 100 mg of tissue at 30 mg/kg, po; format: functional
In short: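 Gastric mucosa scraped from stomachs after ulcerogenicity testing; 100 mg homogenized in 1.15% ice-cold KCl. TBA method with SDS and acetate buffer pH 3.5, heated at 95 °C for 60 min. Extracted into n-butanol/pyridine 15:1, absorbance read at 532 nm. Expressed as nmol MDA/100 mg tissue using ε 1.56 × 10⁵ cm⁻¹ M⁻¹.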

Mus musculus [15] = test: Analgesic activity in Swiss albino mouse assessed as effect on reaction time for tail withdrawal administered at 10 mg/kg, po after 4 hrs by tail immersion method; format: functional
In short: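 Swiss albino mice of either sex, 25-30 g, groups of six; oral dosing as suspension in 0.5% w/v CMC in water. Tail immersion: lower 5 cm of tail dipped in water held at 55 ± 0.5 °C. Reaction time taken before and 4 h after dosing.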

Rattus norvegicus [16] = test: Antiinflammatory activity in Wistar albino rat assessed as inhibition of carrageenan-induced paw edema administered at equimolar oral dose relative to 70 mg/kg ibuprofen measured 4 hrs after carrageenan challenge; format: functional; in short: as §1
Rattus norvegicus [17] = test: Gastrointestinal toxicity in rat assessed as gastric mucosal damage severity index administered at equimolar oral dose relative to 210 mg/kg ibuprofen; format: organism-based, Gastric mucosa; design: dose 210 mg/kg, route oral; conditions: in vivo; in short: as §3
Rattus norvegicus [18] = test: Inhibition of lipid peroxidation in rat assessed as malondialdehyde level per 100 mg of tissue administered at equimolar oral dose relative to 210 mg/kg ibuprofen; format: functional; in short: as §4

SMILES | inhibition in vivo (Rattus norvegicus [1]) | MIC (Staphylococcus aureus) | MIC (Escherichia coli) | MIC (Candida albicans) | inhibition in vivo (Rattus norvegicus [16]) | also measured
c1ccc(-c2ccc(OCc3nnc4sc(-c5ccccc5)nn34)cc2)cc1 | 65.1% | 25 µg/mL (≈ 65 µM) | 25 µg/mL (≈ 65 µM) | – | – | Activity (Candida albicans): inactive
c1ccc(Nc2nn3c(COc4ccc(-c5ccccc5)cc4)nnc3s2)cc1 | – | – | 25 µg/mL (≈ 62.6 µM) | 200 µg/mL (≈ 501 µM) | – | Activity (Staphylococcus aureus): inactive
Fc1ccc(Nc2nn3c(COc4ccc(-c5ccccc5)cc4)nnc3s2)cc1 | 78.2% | – | 25 µg/mL (≈ 59.9 µM) | – | – | Activity (Staphylococcus aureus): inactive; Activity (Candida albicans): inactive; UI (Rattus norvegicus [2]): 0.666; Activity (Rattus norvegicus [3]): 137 U/ml; Activity (Rattus norvegicus [4]): 26.5 U/ml; Activity (Rattus norvegicus [5]): 17.07 U/ml; Activity (Rattus norvegicus [6]): 0.9 g/dL; Activity (Rattus norvegicus [7]): 0.71 g/dL; Activity (Rattus norvegicus [8]): Non-toxic
CC(C)Cc1ccc(C(C)C(=O)O)cc1 (stereo unspecified) [IBUPROFEN] | – | – | – | – | – | inhibition in vivo at 70 mg/kg (Mus musculus [9]): 74.1%; UI (Rattus norvegicus [10]): 2; Activity (Rattus norvegicus [11]): 7.79 nmol
CC(C(=O)O)c1ccc(-c2ccccc2)c(F)c1 (stereo unspecified) [FLURBIPROFEN] | – | – | – | – | – | inhibition in vivo at 10 mg/kg (Rattus norvegicus [12]): 80.3%; UI (Rattus norvegicus [13]): 1.666; Activity (Rattus norvegicus [14]): 7.51 nmol; inhibition in vivo at 10 mg/kg (Mus musculus [15]): 69.5%
Nc1ccccc1-c1nn2c(COc3ccc(-c4ccccc4)cc3)nnc2s1 | 47.7% | 25 µg/mL (≈ 62.6 µM) | 50 µg/mL (≈ 125 µM) | 25 µg/mL (≈ 62.6 µM) | – | –
CC(=O)N1CCN(c2ccc(OCC3COC(Cn4ccnc4)(c4ccc(Cl)cc4Cl)O3)cc2)CC1 (stereo unspecified) [KETOCONAZOLE] | – | – | – | 6.25 µg/mL (≈ 11.8 µM) | – | –
Clc1ccc(OCc2nn3c(COc4ccc(-c5ccccc5)cc4)nnc3s2)c(Cl)c1 | 50.8% | 25 µg/mL (≈ 51.7 µM) | 50 µg/mL (≈ 103 µM) | 50 µg/mL (≈ 103 µM) | – | –
CC(C)Cc1ccc(C(C)c2nnc3sc(Nc4ccccc4)nn23)cc1 (stereo unspecified) | – | 100 µg/mL (≈ 265 µM) | 25 µg/mL (≈ 66.2 µM) | – | 68.2% | Activity (Candida albicans): inactive; UI (Rattus norvegicus [17]): 0.667; Activity (Rattus norvegicus [18]): 5.12 nmol
CC(C)Cc1ccc(C(C)c2nnc3sc(Cc4ccccc4Nc4c(Cl)cccc4Cl)nn23)cc1 (stereo unspecified) | – | 50 µg/mL (≈ 93.2 µM) | 200 µg/mL (≈ 373 µM) | 200 µg/mL (≈ 373 µM) | 18.2% | –
Nc1ccc(-c2nn3c(COc4ccc(-c5ccccc5)cc4)nnc3s2)cc1 | 76.5% | 50 µg/mL (≈ 125 µM) | 200 µg/mL (≈ 501 µM) | 200 µg/mL (≈ 501 µM) | – | UI (Rattus norvegicus [2]): 0.417
Clc1ccc(-c2nn3c(COc4ccc(-c5ccccc5)cc4)nnc3s2)c(Cl)c1 | – | 25 µg/mL (≈ 55.1 µM) | 50 µg/mL (≈ 110 µM) | – | – | –
CC(C)Cc1ccc(C(C)c2nnc3sc(-c4ccc(N)cc4)nn23)cc1 (stereo unspecified) | – | 200 µg/mL (≈ 530 µM) | 12.5 µg/mL (≈ 33.1 µM) | 200 µg/mL (≈ 530 µM) | 78.8% | UI (Rattus norvegicus [17]): 0.75; Activity (Rattus norvegicus [18]): 5.65 nmol
Cc1ccc(Nc2nn3c(COc4ccc(-c5ccccc5)cc4)nnc3s2)c(C)c1 | 39.4% | – | 50 µg/mL (≈ 117 µM) | 100 µg/mL (≈ 234 µM) | – | Activity (Staphylococcus aureus): inactive
Clc1ccc(-c2nn3c(COc4ccc(-c5ccccc5)cc4)nnc3s2)cc1 | 78.8% | 100 µg/mL (≈ 239 µM) | 25 µg/mL (≈ 59.7 µM) | 50 µg/mL (≈ 119 µM) | – | UI (Rattus norvegicus [2]): 0.833
CC(C)Cc1ccc(C(C)c2nnc3sc(-c4ccccc4N)nn23)cc1 (stereo unspecified) | – | 200 µg/mL (≈ 530 µM) | 100 µg/mL (≈ 265 µM) | 12.5 µg/mL (≈ 33.1 µM) | 57.6% | –
CCCCNc1nn2c(C(C)c3ccc(CC(C)C)cc3)nnc2s1 (stereo unspecified) | – | 200 µg/mL (≈ 559 µM) | 100 µg/mL (≈ 280 µM) | 50 µg/mL (≈ 140 µM) | 80.3% | UI (Rattus norvegicus [17]): 1; Activity (Rattus norvegicus [18]): 5.78 nmol
CC1COc2c(N3CCN(C)CC3)c(F)cc3c(=O)c(C(=O)O)cn1c23 (stereo unspecified) [OFLOXACIN] | – | 6.25 µg/mL (≈ 17.3 µM) | 6.25 µg/mL (≈ 17.3 µM) | – | – | –
CC(C)Cc1ccc(C(C)c2nnc3sc(-c4ccc(Cl)cc4Cl)nn23)cc1 (stereo unspecified) | – | 200 µg/mL (≈ 464 µM) | 200 µg/mL (≈ 464 µM) | 200 µg/mL (≈ 464 µM) | 80.3% | UI (Rattus norvegicus [17]): 0.333; Activity (Rattus norvegicus [18]): 5.04 nmol; Activity (Rattus norvegicus [3]): 147.5 U/ml; Activity (Rattus norvegicus [4]): 28.17 U/ml; Activity (Rattus norvegicus [5]): 15.18 U/ml; Activity (Rattus norvegicus [6]): 1.89 g/dL; Activity (Rattus norvegicus [7]): 1.8 g/dL; Activity (Rattus norvegicus [8]): Non-toxic
CC(C)Cc1ccc(C(C)c2nnc3sc(Nc4ccc(F)cc4)nn23)cc1 (stereo unspecified) | – | 200 µg/mL (≈ 506 µM) | 200 µg/mL (≈ 506 µM) | 200 µg/mL (≈ 506 µM) | 28% | –
Cc1ccc(Nc2nn3c(C(C)c4ccc(CC(C)C)cc4)nnc3s2)c(C)c1 (stereo unspecified) | – | 200 µg/mL (≈ 493 µM) | 50 µg/mL (≈ 123 µM) | 200 µg/mL (≈ 493 µM) | 53% | –
CCCCNc1nn2c(COc3ccc(-c4ccccc4)cc3)nnc2s1 | 65.9% | – | 100 µg/mL (≈ 264 µM) | 25 µg/mL (≈ 65.9 µM) | – | Activity (Staphylococcus aureus): inactive
CC(C)Cc1ccc(C(C)c2nnc3sc(COc4ccc(Cl)cc4Cl)nn23)cc1 (stereo unspecified) | – | 200 µg/mL (≈ 433 µM) | 25 µg/mL (≈ 54.2 µM) | 100 µg/mL (≈ 217 µM) | 38.6% | –
